Reference: ChEMBL document CHEMBL4325900, “Antibacterial activity evaluation of synthetic novel pleuromutilin derivatives in vitro and in experimental infection mice” (2019)
In brackets after ≈: the same amount, converted by molar mass.

Legend:
[1] = tested on: Staphylococcus epidermidis; assay: Antibacterial activity against methicillin-resistant Staphylococcus epidermidis after 24 hrs by NCCLS method; format: functional
In short: (§1)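 Broth microdilution in Mueller-Hinton broth. Stocks at 1280 µg/mL in aqueous 10-20% DMSO, diluted to 128 µg/mL, then 2-fold serially to final 64 down to 0.125 µg/mL. Overnight MHB cultures diluted to 10^6~10^7 CFU/mL and added 1:1 to compound. Incubated 24 h at 37°C. MIC read from OD against MHB blank. Three parallels per concentration.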

Escherichia coli = assay: Antibacterial activity against Escherichia coli ATCC 11775 after 24 hrs by NCCLS method; format: functional; conditions: DSM 30083 = JCM 1649 = ATCC 11775, 24 h
In short: (§2)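 Broth microdilution in Mueller-Hinton broth. Stocks at 1280 µg/mL in aqueous 10-20% DMSO were diluted to 128 µg/mL, then serially 2-fold diluted giving final concentrations of 64 down to 0.125 µg/mL. Overnight MHB cultures were diluted to 10^6~10^7 CFU/mL, and 100 µL was added per well. Plates ran 24 h at 37°C. MIC was read from OD against an MHB blank, in triplicate.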

Staphylococcus aureus [2] = assay: Antibacterial activity against methicillin-resistant Staphylococcus aureus infected in Kunming mouse assessed as mouse survival at 40 mg/kg, ig qd treated for 3 consecutive days and measured at day 6 relative to control; format: functional; conditions: po, 144 h
In short: (§3)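 Female Kunming mice, 22±2 g, made neutropenic with cyclophosphamide i.p., 150 mg/kg 4 days and 100 mg/kg 1 day before infection. Infected i.p. with 0.5 mL suspension of clinical MRSA isolate. Intragastric dosing at 20 or 40 mg/kg/d, starting 1 h post-infection, once daily for 3 consecutive days. Survival monitored.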

Pasteurella multocida = assay: Antibacterial activity against Pasteurella multocida after 24 hrs by NCCLS method; format: functional; in short: as §2
Staphylococcus aureus [3] = assay: Bactericidal activity against exponential phase of methicillin-resistant Staphylococcus aureus after 1 to 4 hrs by time kill kinetics assay; format: functional, organism-based
In short: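 Exponential-phase S. aureus (4 h at 37°C, 120 rpm) diluted to ~2×10^7 CFU/mL in MHB and mixed 1:1 with MHB containing twice the desired compound concentration. Shaken at 37°C, 120 rpm. Samples at 1, 2, 3 and 4 h washed with PBS, diluted, spot-plated on MH agar, counted after ~18 h at 37°C as log10 CFU/mL. Triplicate, mean±s.d.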

Staphylococcus aureus [4] = assay: Antibacterial activity against methicillin-resistant Staphylococcus aureus infected in Kunming mouse assessed as mouse survival at 40 mg/kg, ig qd treated for 3 consecutive days and measured at day 5 relative to control; format: functional; conditions: po, 120 h; in short: as §3
Enterococcus faecium = assay: Antibacterial activity against Enterococcus faecium after 24 hrs by NCCLS method; format: functional; in short: as §2
Enterococcus faecalis = assay: Antibacterial activity against Enterococcus faecalis after 24 hrs by NCCLS method; format: functional; in short: as §2
Staphylococcus aureus [5] = assay: Antibacterial activity against methicillin-resistant Staphylococcus aureus infected in Kunming mouse assessed as mouse survival at 20 mg/kg, ig qd treated for 3 consecutive days and measured up to 10 days relative to control; format: functional; conditions: po, 240 h; in short: as §3
Staphylococcus aureus [6] = assay: Antibacterial activity against methicillin-resistant Staphylococcus aureus infected in Kunming mouse assessed as mouse survival at 40 mg/kg, ig qd treated for 3 consecutive days and measured during compound treatment relative to control; format: functional; conditions: po; in short: as §3
Staphylococcus aureus [7] = assay: Antibacterial activity against methicillin-resistant Staphylococcus aureus after 24 hrs by NCCLS method; format: functional; in short: as §1
Staphylococcus aureus [8] = assay: Antibacterial activity against methicillin-resistant Staphylococcus aureus clinical isolates infected in ip dosed mouse assessed as reduction in bacterial infection administered 1 hr after infection and measured after 7 days; format: functional
In short: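 Kunming mice, half male and half female, 19-23 g, 10 per group. Infected i.p. with 0.5 mL clinical MRSA isolate suspension (~10^7 CFU/mL). Single i.p. dose 1 h post-infection, five dose levels between 7.0 and 50.0 mg/kg depending on compound. Vehicle was DMSO:Tween-80:water 1:1:8, or water for valnemulin. ED50 by Probit analysis from survival after 7 days; 95% confidence ranges.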

Staphylococcus aureus [9] = assay: Antibacterial activity against methicillin-sensitive Staphylococcus aureus after 24 hrs by NCCLS method; format: functional; in short: as §2
[10] = tested on: Staphylococcus epidermidis; assay: Antibacterial activity against methicillin-sensitive Staphylococcus epidermidis after 24 hrs by NCCLS method; format: functional; in short: as §1

SMILES	MIC [1] [µg/mL]	MIC (Escherichia coli) [µg/mL]	survival at 40 mg/kg (Staphylococcus aureus [2]) [%]	MIC (Pasteurella multocida) [µg/mL]	Activity (Staphylococcus aureus [3])	survival at 40 mg/kg (Staphylococcus aureus [4]) [%]	MIC (Enterococcus faecium) [µg/mL]	MIC (Enterococcus faecalis) [µg/mL]	survival at 20 mg/kg (Staphylococcus aureus [5]) [%]	survival at 40 mg/kg (Staphylococcus aureus [6]) [%]	MIC (Staphylococcus aureus [7]) [µg/mL]	ED50 (Staphylococcus aureus [8]) [mg/kg]	MIC (Staphylococcus aureus [9]) [µg/mL]	MIC [10] [µg/mL]
C=C[C@]1(C)C[C@@H](OC(=O)CSC(C)(C)CNC(=O)[C@H](N)C(C)C)[C@]2(C)[C@H](C)CC[C@]3(CCC(=O)[C@H]32)[C@@H](C)[C@@H]1O.Cl [VALNEMULIN HYDROCHLORIDE]	0.25	32	80	16	Dose-dependent effect	70	0.125	> 64	30	> 90	0.25	13.5	0.25	0.125
C=C[C@]1(C)C[C@@H](OC(=O)CSc2nc(NC(=O)CN3CCNCC3)c3cc[nH]c3n2)[C@]2(C)[C@H](C)CC[C@]3(CCC(=O)[C@H]32)[C@@H](C)[C@@H]1O	1 (≈ 1.53 µM)	> 64		32 (≈ 49 µM)			1 (≈ 1.53 µM)	64 (≈ 98 µM)			4 (≈ 6.13 µM)		2 (≈ 3.06 µM)	1 (≈ 1.53 µM)
C=C[C@]1(C)C[C@@H](OC(=O)CSc2nc(NC(=O)CN3CCC(CO)CC3)c3cc[nH]c3n2)[C@]2(C)[C@H](C)CC[C@]3(CCC(=O)[C@H]32)[C@@H](C)[C@@H]1O	0.125 (≈ 0.183 µM)	> 64		64 (≈ 93.9 µM)			0.25 (≈ 0.367 µM)	64 (≈ 93.9 µM)			0.25 (≈ 0.367 µM)		0.25 (≈ 0.367 µM)	0.125 (≈ 0.183 µM)
C=C[C@]1(C)C[C@@H](OC(=O)CSc2nc(NC(=O)CN3CCCCC3)c3cc[nH]c3n2)[C@]2(C)[C@H](C)CC[C@]3(CCC(=O)[C@H]32)[C@@H](C)[C@@H]1O	0.125 (≈ 0.192 µM)	64 (≈ 98.2 µM)		32 (≈ 49.1 µM)			0.125 (≈ 0.192 µM)	32 (≈ 49.1 µM)			0.125 (≈ 0.192 µM)	19.7	0.0625 (≈ 0.0959 µM)	0.0625 (≈ 0.0959 µM)
C=C[C@]1(C)C[C@@H](OC(=O)CSc2nc(NC(=O)CN3CCC(N4CCCCC4)CC3)c3cc[nH]c3n2)[C@]2(C)[C@H](C)CC[C@]3(CCC(=O)[C@H]32)[C@@H](C)[C@@H]1O	0.5 (≈ 0.68 µM)	64 (≈ 87.1 µM)		64 (≈ 87.1 µM)			0.0625 (≈ 0.085 µM)	64 (≈ 87.1 µM)			0.5 (≈ 0.68 µM)		0.5 (≈ 0.68 µM)	0.25 (≈ 0.34 µM)
C=C[C@]1(C)C[C@@H](OC(=O)CSc2nc(NC(=O)CNC3CC3)c3cc[nH]c3n2)[C@]2(C)[C@H](C)CC[C@]3(CCC(=O)[C@H]32)[C@@H](C)[C@@H]1O	0.25 (≈ 0.401 µM)	> 64		32 (≈ 51.3 µM)			0.25 (≈ 0.401 µM)	64 (≈ 103 µM)			0.25 (≈ 0.401 µM)		0.125 (≈ 0.2 µM)	0.125 (≈ 0.2 µM)
C=C[C@]1(C)C[C@@H](OC(=O)CSc2nc(NC(=O)CN3CCN(c4ccccc4)CC3)c3cc[nH]c3n2)[C@]2(C)[C@H](C)CC[C@]3(CCC(=O)[C@H]32)[C@@H](C)[C@@H]1O	1 (≈ 1.37 µM)	> 64		64 (≈ 87.8 µM)			1 (≈ 1.37 µM)	64 (≈ 87.8 µM)			1 (≈ 1.37 µM)		1 (≈ 1.37 µM)	0.5 (≈ 0.686 µM)
C=C[C@]1(C)C[C@@H](OC(=O)CSc2nc(NC(=O)CN3CCN(C)CC3)c3cc[nH]c3n2)[C@]2(C)[C@H](C)CC[C@]3(CCC(=O)[C@H]32)[C@@H](C)[C@@H]1O	0.5 (≈ 0.75 µM)	> 64		32 (≈ 48 µM)			0.5 (≈ 0.75 µM)	64 (≈ 96 µM)			1 (≈ 1.5 µM)		0.125 (≈ 0.187 µM)	0.25 (≈ 0.375 µM)
C=C[C@]1(C)C[C@@H](OC(=O)CSc2nc(NC(=O)CN3CCC(O)CC3)c3cc[nH]c3n2)[C@]2(C)[C@H](C)CC[C@]3(CCC(=O)[C@H]32)[C@@H](C)[C@@H]1O	1 (≈ 1.5 µM)										2 (≈ 2.99 µM)			1 (≈ 1.5 µM)
C=C[C@]1(C)C[C@@H](OC(=O)CSc2nc(NC(=O)CNC3CCCCC3)c3cc[nH]c3n2)[C@]2(C)[C@H](C)CC[C@]3(CCC(=O)[C@H]32)[C@@H](C)[C@@H]1O	0.5 (≈ 0.751 µM)	> 64		64 (≈ 96.1 µM)			0.5 (≈ 0.751 µM)	64 (≈ 96.1 µM)			1 (≈ 1.5 µM)		0.5 (≈ 0.751 µM)	0.5 (≈ 0.751 µM)
C=C[C@]1(C)C[C@@H](OC(=O)CSc2nc(NC(=O)CN3CCOCC3)c3cc[nH]c3n2)[C@]2(C)[C@H](C)CC[C@]3(CCC(=O)[C@H]32)[C@@H](C)[C@@H]1O	0.25 (≈ 0.382 µM)	64 (≈ 97.9 µM)		32 (≈ 48.9 µM)			0.25 (≈ 0.382 µM)	64 (≈ 97.9 µM)			0.25 (≈ 0.382 µM)		0.125 (≈ 0.191 µM)	0.25 (≈ 0.382 µM)
C=C[C@]1(C)C[C@@H](OC(=O)CSc2nc(N)c3cc[nH]c3n2)[C@]2(C)[C@H](C)CC[C@]3(CCC(=O)[C@H]32)[C@@H](C)[C@@H]1O	2 (≈ 3.8 µM)	> 64		64 (≈ 122 µM)			1 (≈ 1.9 µM)	64 (≈ 122 µM)			1 (≈ 1.9 µM)		1 (≈ 1.9 µM)	1 (≈ 1.9 µM)
C=C[C@]1(C)C[C@@H](OC(=O)CSc2nc(NC(=O)CN3CCC(N(C)C)CC3)c3cc[nH]c3n2)[C@]2(C)[C@H](C)CC[C@]3(CCC(=O)[C@H]32)[C@@H](C)[C@@H]1O	0.5 (≈ 0.719 µM)	> 64		64 (≈ 92.1 µM)			1 (≈ 1.44 µM)	64 (≈ 92.1 µM)			1 (≈ 1.44 µM)		0.5 (≈ 0.719 µM)	0.5 (≈ 0.719 µM)
C=C[C@]1(C)C[C@@H](OC(=O)CSc2nc(NC(=O)CN3CCN(c4ccccn4)CC3)c3cc[nH]c3n2)[C@]2(C)[C@H](C)CC[C@]3(CCC(=O)[C@H]32)[C@@H](C)[C@@H]1O	0.5 (≈ 0.685 µM)	> 64		> 64			0.25 (≈ 0.342 µM)	64 (≈ 87.7 µM)			0.5 (≈ 0.685 µM)		1 (≈ 1.37 µM)	0.5 (≈ 0.685 µM)
C=C[C@]1(C)C[C@@H](OC(=O)CSc2nc(NC(=O)CN3CCC(c4ccccc4)CC3)c3cc[nH]c3n2)[C@]2(C)[C@H](C)CC[C@]3(CCC(=O)[C@H]32)[C@@H](C)[C@@H]1O	0.25 (≈ 0.343 µM)										0.25 (≈ 0.343 µM)		0.25 (≈ 0.343 µM)	0.25 (≈ 0.343 µM)
